ChEMBL document CHEMBL3272006, “Synthesis of some 1, 8- and 2, 8-disubstituted derivatives of adenosine cyclic 3', 5'-phosphate and their interaction with some enzymes of cAMP metabolism” (J Med Chem, 1976)

Key:
[1] = organism: Bos taurus; assay: Ratio of Ka for cAMP to Ka for compound for bovine brain protein kinase in presence of 0.5 nmol [32P]ATP-gamma by liquid scintillation spectrometer
[2] = organism: Oryctolagus cuniculus; assay: Activity of rabbit kidney PDE assessed as enzyme-mediated compound hydrolysis after 10 to 60 mins by colorimetric assay relative to cAMP; type: tissue-based
Method in brief: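 Rabbit kidney enzyme; 0.60 ml mix with 3.0 µmol cyclic nucleotide (5 mM), 3.0 µmol Tris HCl pH 7.5, 6 µmol MgCl2, 0.1–0.3 mg protein. Incubated usually 10–60 min, stopped by heating, bacterial alkaline phosphatase added, released phosphate read colorimetrically. Rate expressed relative to cAMP hydrolysis (nmol 5'-AMP per min).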

[3] = Inhibition of rabbit lung PDE assessed as inhibition 8-[3H]-cAMP substrate hydrolysis; set-up: species or system Oryctolagus cuniculus; settings: read-out: I50
Method in brief: (§1)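 Beef heart or rabbit lung enzyme; 0.5 ml with 25 µmol Tris HCl pH 7.5, 5 µmol MgCl2, 20–200 µg protein, 80 pmol 8-[3H]cAMP, varying inhibitor levels. Times set by pilot runs. Heat stop, snake venom 5'-nucleotidase converts product to nucleoside, unreacted cyclic nucleotide bound to Dowex-1, nucleoside radioactivity counted. Nucleotidase interference checked with [14C]-5'-AMP.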

[4] = Inhibition of bovine heart PDE assessed as inhibition 8-[3H]-cAMP substrate hydrolysis; set-up: species or system Bos taurus; settings: read-out: I50; method in brief: as §1

Structure (SMILES)	Ratio [1]	fold change (FC) [2]	IC50 [3] [µM]	IC50 [4] [µM]
Nc1ncnc2c1nc(Br)n2[C@@H]1O[C@@H]2COP(=O)(O)O[C@H]2[C@H]1O	2.9	< 0.05	40	–
Cc1nc(N)c2nc(SCc3ccccc3)n([C@@H]3O[C@@H]4COP(=O)(O)O[C@H]4[C@H]3O)c2n1	0.95	0.05	9.5	4.3
CCCCc1nc(N)c2nc(Br)n([C@@H]3O[C@@H]4COP(=O)(O)O[C@H]4[C@H]3O)c2n1	0.66	< 0.05	17	11
Cc1nc(N)c2nc(N=[N+]=[N-])n([C@@H]3O[C@@H]4COP(=O)(O)O[C@H]4[C@H]3O)c2n1	0.45	0.16	67	50
[N-]=[N+]=Nc1nc2c(N)ncnc2n1[C@@H]1O[C@@H]2COP(=O)(O)O[C@H]2[C@H]1O	0.68	< 0.05	80	43
Nc1ncnc2c1nc(SCc1ccccc1)n2[C@@H]1O[C@@H]2COP(=O)(O)O[C@H]2[C@H]1O	2.1	< 0.05	53	17
CCCCc1nc(N)c2nc(SCc3ccccc3)n([C@@H]3O[C@@H]4COP(=O)(O)O[C@H]4[C@H]3O)c2n1	1.1	< 0.05	9.5	7.1
Cc1nc(N)c2nc(Sc3ccc(Cl)cc3)n([C@@H]3O[C@@H]4COP(=O)(O)O[C@H]4[C@H]3O)c2n1	2.3	0.05	33	5
Cc1nc(N)c2nc(Br)n([C@@H]3O[C@@H]4COP(=O)(O)O[C@H]4[C@H]3O)c2n1	3.4	0.15	25	30
CCCCc1nc(N)c2nc(Sc3ccc(Cl)cc3)n([C@@H]3O[C@@H]4COP(=O)(O)O[C@H]4[C@H]3O)c2n1	2.2	< 0.05	11	5
Nc1ncnc2c1nc(Sc1ccc(Cl)cc1)n2[C@@H]1O[C@@H]2COP(=O)(O)O[C@H]2[C@H]1O	18	< 0.05	200	–

Further lines, results first:

Ratio [1]	fold change (FC) [2]	IC50 [3] [µM]	IC50 [4] [µM]	Structure (SMILES)
0.16	0.83	1.6	1.1	Cc1nc(N)c2ncn([C@@H]3O[C@@H]4COP(=O)(O)O[C@H]4[C@H]3O)c2n1
0.46	0.64	3	10	CCCCc1nc(N)c2ncn([C@@H]3O[C@@H]4COP(=O)(O)O[C@H]4[C@H]3O)c2n1
0.012	0.16	65	80	Cn1cnc2c(ncn2[C@@H]2O[C@@H]3COP(=O)(O)O[C@H]3[C@H]2O)c1=N
0.15	< 0.05	400	59	Nc1c2nc(Br)n([C@@H]3O[C@@H]4COP(=O)(O)O[C@H]4[C@H]3O)c2nc[n+]1[O-]
0.45	0.33	35	50	Nc1c2ncn([C@@H]3O[C@@H]4COP(=O)(O)O[C@H]4[C@H]3O)c2nc[n+]1[O-]
1.3	–	61	67	Cn1cnc2c(nc(SCc3ccccc3)n2[C@@H]2O[C@@H]3COP(=O)(O)O[C@H]3[C@H]2O)c1=N
